# According to ChEMBL document CHEMBL3244020, “Trichloroacetamidines, a new class of positive inotropic agents” (J Med Chem, 1978):
# The source made the active and inactive calls. No cut-off for these calls is given here.
# Legend:
# [1] = (§1) Inhibition of guinea pig kidney Na+-K+ dependent ATPase after 10 to 20 mins; set-up: species or system Cavia porcellus; details: read-out: I50
# Outline: (§2)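 Partially purified membrane ATPase from calf heart or guinea pig renal cortex. Reaction started by final addition of enzyme. Incubated at 37 °C under air, with aliquots taken at 10 and 20 min. Liberated phosphate measured by the Lowry–Lopez method. I50 came from log inhibitor vs percent inhibition lines, at least three points. This was done only where acute inhibition was >50% at 1 × 10⁻³ M.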
# [2] = Inhibition of guinea pig kidney Na+-K+ dependent ATPase preincubated for 30 mins measured after 10 to 20 mins; set-up: species or system Cavia porcellus; details: read-out: I50
# Outline: (§3)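 Partially purified membrane ATPase from calf heart or guinea pig renal cortex. Inhibitor plus enzyme were preincubated 30 min at 10× final concentrations, then added to the otherwise complete assay system. Incubated at 37 °C under air, with aliquots taken at 10 and 20 min. Liberated phosphate measured by the Lowry–Lopez method. I50 came from log inhibitor vs percent inhibition lines, at least three points.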
# [3] = Inhibition of calf heart Na+-K+ dependent ATPase preincubated for 30 mins measured after 10 to 20 mins; set-up: species or system Bos taurus; details: read-out: I50; outline: as §3
# [4] = (§4) Inhibition of calf heart Na+-K+ dependent ATPase after 10 to 20 mins; set-up: species or system Bos taurus; details: read-out: I50; outline: as §2
# [5] = Dissociation constant, pKa of the compound; format: physicochemical
# Outline: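 pKa determined in water or in 30% EtOH–70% H2O, depending on compound.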
# [6] = Positive inotropic activity in cat heart papillary muscle assessed as increase in contractile force at 0.156 ug/mL measured for 5 to 30 mins; format: functional, Felis catus, Muscle tissue
# Outline: (§5)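 Right-ventricular cat papillary muscles in Krebs–Henseleit solution at 37 °C, paced at 1/s (4–10 ms, 6–10 V square waves). Equilibrated about 90 min; compound added once force had fallen to 25–30% of original (1.5–2 h). Force recorded 5, 10, 20 and 30 min after addition, then ouabain 0.5 μg/mL added. Increase over 20% scored positive. Actives retested on three further preparations at ≥3 concentrations.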
# [7] = Positive inotropic activity in cat heart papillary muscle assessed as increase in contractile force at 2.5 ug/mL measured for 5 to 30 mins; format: functional, Felis catus, Muscle tissue
# Outline: (§6)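 Right-ventricular cat papillary muscles in Krebs–Henseleit at 37 °C, field-stimulated at 1/s (4–10 ms, 6–10 V). Muscles equilibrated about 90 min, until force fell to 25–30% of original. Compound added and force recorded at 5, 10, 20 and 30 min, followed by ouabain 0.5 μg/mL. Positives were retested on three more preparations at ≥3 concentrations. Scored as mg increase in contractile force.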
# Felis catus [8] = species: Felis catus; test: Positive inotropic activity in cat heart papillary muscle assessed as increase in contractile force up to 10 ug/mL measured for 5 to 30 mins in presence of beta-adrenergic inhibitor sotalol; format: functional, tissue-based
# Outline: (§7)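 Cat right-ventricular papillary muscle in Krebs–Henseleit at 37 °C, electrically driven at 1/s. Force recorded 5–30 min after compound, in the presence of the β-blocker sotalol at 10 μg/mL. Scored as mg increase in contractile force.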
# [9] = Positive inotropic activity in cat heart papillary muscle assessed as concentration required to increase contractile force by 500 mg measured for 5 to 30 mins; format: functional, Felis catus, Muscle tissue; outline: as §6
# [10] = (§8) Positive inotropic activity in cat heart papillary muscle assessed as increase in contractile force at 10 ug/mL measured for 5 to 30 mins; format: functional, Felis catus, Muscle tissue; outline: as §6
# Felis catus [11] = species: Felis catus; test: as §8; format: functional; details: Muscle tissue; outline: as §6
# Felis catus [12] = species: Felis catus; test: (§9) Positive inotropic activity in cat heart papillary muscle assessed as increase in contractile force at 0.63 ug/mL measured for 5 to 30 mins; format: functional; details: Muscle tissue
# Outline: (§10)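 Right-ventricular papillary muscles from cat hearts in a 100-mL bath of Krebs–Henseleit solution at 37 °C, driven electrically with square waves of 4–10 ms, 6–10 V, 1/s. Equilibrated about 90 min until force fell to 25–30% of initial. Compound added, contractile force read at 5, 10, 20 and 30 min, then ouabain 0.5 μg/mL as a responsiveness check. Positive inotropy means a rise above 20%.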
# Felis catus [13] = species: Felis catus; test: Positive inotropic activity in cat heart papillary muscle assessed as increase in contractile force at 10 ug/mL measured for 5 to 30 mins in presence of beta-adrenergic inhibitor sotalol; format: functional, tissue-based; outline: as §7
# Cavia porcellus = species: Cavia porcellus; test: as §1; outline: as §2
# Bos taurus = species: Bos taurus; test: as §4; outline: as §2
# [14] = Positive inotropic activity in cat heart papillary muscle assessed as increase in contractile force at 1.7 ug/mL measured for 10 mins (reference value: 855 mg); format: functional, Felis catus, Muscle tissue
# Outline: (§11)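 Electrically paced (1/s) right-ventricular cat papillary muscles in Krebs–Henseleit solution at 37 °C. Compound added after force declined to 25–30% of original following about 90 min equilibration. Contractile force followed over time to peak and to end of action. Values are the average of four experiments.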
# Canis familiaris [15] = test: Toxicity in Beagle dog assessed as reduction in mean arterial pressure at 5 mg/kg, iv; format: organism-based, Canis lupus familiaris, Artery; set-up: dose 5 mg/kg, route intravenous; details: in vivo
# Canis familiaris [16] = test: Toxicity in Beagle dog assessed as effect on mean arterial pressure at 1.25 mg/kg, iv; format: organism-based, Canis lupus familiaris, Artery; set-up: dose 1.25 mg/kg, route intravenous; details: in vivo
# Felis catus [17] = species: Felis catus; test: Positive inotropic activity in cat heart papillary muscle assessed as increase in contractile force at 1.7 ug/mL measured up to 45 mins; format: functional, tissue-based; details: Muscle tissue; outline: as §11
# Canis familiaris [18] = test: Positive inotropic activity in Beagle dog assessed as increase in left ventricular dp/dt maximum at 1.25 mg/kg, iv; format: functional, organism-based; set-up: dose 1.25 mg/kg; details: Canis lupus familiaris, Heart left ventricle
# Canis familiaris [19] = test: Positive inotropic activity in Beagle dog assessed as increase in left ventricular pressure at 1.25 mg/kg, iv; format: functional, organism-based; set-up: dose 1.25 mg/kg; details: Canis lupus familiaris, Heart left ventricle
# Canis familiaris [20] = test: Positive inotropic activity in Beagle dog assessed as increase in left ventricular contractile force at 5 mg/kg, iv; format: functional, organism-based; set-up: dose 5 mg/kg; details: Canis lupus familiaris, Heart left ventricle
# Canis familiaris [21] = test: Toxicity in Beagle dog assessed as increase in heart rate at 1.25 to 5 mg/kg, iv measured within 2 mins; format: organism-based, Canis lupus familiaris; set-up: dose 1.25-5 mg/kg, route intravenous; details: in vivo
# Felis catus [22] = species: Felis catus; test: Positive inotropic activity in heart papillary muscle isolated from reserpine-treated cat assessed as increase in contractile force at 10 ug/mL measured for 5 to 30 mins; format: functional, tissue-based; details: Muscle tissue
# Outline: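 Cats pretreated with reserpine 0.5 mg/kg ip before papillary muscle isolation. Right-ventricular muscles kept in Krebs–Henseleit at 37 °C, stimulated at 1/s, and force recorded at 5–30 min after compound addition.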
# Canis familiaris [23] = test: Positive inotropic activity in Beagle dog assessed as increase in left ventricular contractile force at 1.25 mg/kg, iv measured after 1 hr; format: functional, organism-based; set-up: dose 1.25 mg/kg; details: Canis lupus familiaris, Heart left ventricle
# Canis familiaris [24] = test: Positive inotropic activity in Beagle dog assessed as increase in left ventricular contractile force at 1.25 mg/kg, iv measured within 5 mins (reference value: 76 g); format: functional, Canis lupus familiaris, Heart left ventricle
# [25] = as §9; format: functional, Felis catus, Muscle tissue; outline: as §10
# [26] = Positive inotropic activity in cat heart papillary muscle assessed as increase in contractile force at 0.8 ug/mL measured for 5 mins (reference value: 1080 mg); format: functional, Felis catus, Muscle tissue
# [27] = Positive inotropic activity in cat heart papillary muscle assessed as increase in contractile force at 0.5 ug/mL measured for 5 to 30 mins; format: functional, Felis catus, Muscle tissue; outline: as §5
# Canis familiaris [28] = test: Positive inotropic activity in Beagle dog assessed as increase in left ventricular contractile force at 50 mg/kg, iv; format: functional, organism-based; set-up: dose 50 mg/kg; details: Canis lupus familiaris, Heart left ventricle
# [29] = Positive inotropic activity in cat heart papillary muscle assessed as increase in contractile force at 2 ug/mL measured for 5 to 30 mins; format: functional, Felis catus, Muscle tissue; outline: as §5
# [30] = Positive inotropic activity in cat heart papillary muscle assessed as increase in contractile force at 1 ug/mL measured for 5 to 30 mins; format: functional, Felis catus, Muscle tissue; outline: as §5
compound,measurement,setting,value
COc1ccc(CNC(=N)C(F)(Cl)Cl)cc1,IC50,[1],15 µM
same,IC50,[2],2 µM
same,IC50,[3],2 µM
same,IC50,[4],20 µM
same,pKa,[5],6.18
CCCNC(=N)C(Cl)(Cl)Cl.Cl,Activity,[6],< 200 mg
same,Activity,[7],201 mg
same,Activity,Felis catus [8],Active
same,Activity,[9],2.22 µg/mL
same,Activity,[10],>600 mg
O=C(NCCO)C(Cl)(Cl)Cl,Activity,Felis catus [8],Active
same,Activity,Felis catus [11],inactive
C[C@@H](NC(=N)C(Cl)(Cl)Cl)c1ccccc1,Activity,Felis catus [11],inactive
Cl.N=C(NCCc1ccc(O)c(O)c1)C(Cl)(Cl)Cl,Activity,Felis catus [12],inactive
same,Activity,[7],<200 mg
same,Activity,Felis catus [13],inactive
same,Activity,[9],>10 µg/mL
same,Activity,[10],201 mg
N=C(NCc1ccccc1CO)C(Cl)(Cl)Cl,I50,Cavia porcellus,inactive
same,I50,Bos taurus,inactive
same,Activity,Felis catus [8],Active
same,Activity,[10],201 mg
N=C(NCc1c[nH]c2ccccc12)C(Cl)(Cl)Cl,Activity,[6],201 mg
same,IC50,[3],20 µM
same,Activity,[14],1375 mg
same,Activity,Canis familiaris [15],Toxic
same,Activity,Canis familiaris [16],Non-toxic
same,IC50,[4],45 µM
same,Activity,[7],201 mg
same,Activity,Felis catus [17],Active
same,Activity,Canis familiaris [18],Active
same,Activity,Canis familiaris [19],Active
same,Activity,Canis familiaris [20],Active
same,pKa,[5],6
same,Activity,Canis familiaris [21],Toxic
same,Activity,Felis catus [22],Active
same,Activity,Felis catus [8],Active
same,Activity,[9],1.27 µg/mL
same,Activity,Canis familiaris [23],Active
same,Activity,Canis familiaris [24],125 g
same,Activity,[10],>600 mg
N=C(Nc1ccccc1)C(Cl)(Cl)Cl,Activity,Felis catus [11],inactive
C/N=C(\N(C)C)C(Cl)(Cl)Cl,Activity,Felis catus [13],inactive
CNC(=N)C(Cl)(Cl)Cl.Cl,I50,Cavia porcellus,inactive
same,Activity,[25],201 mg
same,IC50,[4],1000 µM
same,Activity,[7],>600 mg
same,Activity,Felis catus [13],inactive
same,Activity,[9],0.98 µg/mL
same,Activity,[10],>600 mg
N=C(NCCc1ccccc1)C(Cl)(Cl)Cl,Activity,Felis catus [11],inactive
ClC(Cl)(Cl)C1=NCCCN1,Activity,[6],<200 mg
same,Activity,[7],201 mg
same,Activity,Felis catus [13],inactive
same,Activity,[9],2.77 µg/mL
same,Activity,[10],>600 mg
N=C(NCCO)C(Cl)(Cl)Cl,Activity,Felis catus [12],inactive
same,Activity,[7],<200 mg
same,Activity,Felis catus [8],Active
same,Activity,[9],5.5 µg/mL
same,Activity,[10],>600 mg
CC(CCc1ccc(O)cc1)NCCc1ccc(O)c(O)c1 (stereo not given) [DOBUTAMINE],Activity,[26],1640 mg
C=CCN/C(=N\C)C(Cl)(Cl)Cl.Cl,Activity,Felis catus [12],inactive
same,Activity,[7],201 mg
same,Activity,Felis catus [8],Active
same,Activity,[9],3.89 µg/mL
same,Activity,[10],>600 mg
COc1ccc(CNC(=N)C(Cl)(Cl)Br)cc1,pKa,[5],6.15
C[C@@H]1O[C@@H](O[C@H]2C[C@@H](O)[C@]3(CO)[C@H]4[C@H](O)C[C@]5(C)[C@@H](C6=CC(=O)OC6)CC[C@]5(O)[C@@H]4CC[C@]3(O)C2)[C@H](O)[C@H](O)[C@H]1O [OUABAIN],IC50,[1],0.5 µM
same,IC50,[3],0.2 µM
same,Activity,[27],201 mg
same,Activity,Canis familiaris [28],Active
same,IC50,[4],0.5 µM
same,Activity,[29],>600 mg
same,Activity,[30],>600 mg
CC(=O)OC(CNC(=N)C(Cl)(Cl)Cl)COc1ccccc1.Cl (stereo not given),IC50,[3],70 µM
same,Activity,[25],<200 mg
same,IC50,[4],170 µM
same,Activity,[7],201 mg
same,Activity,Felis catus [22],Active
same,Activity,Felis catus [8],Active
same,Activity,[9],4.96 µg/mL
same,Activity,[10],>600 mg
C=CCN(CC=C)C(=N)C(Cl)(Cl)Cl,Activity,Felis catus [11],inactive
C=CCNC(=N)C(Cl)(Cl)Cl.Cl,Activity,Felis catus [12],inactive
same,Activity,[7],201 mg
same,Activity,Felis catus [13],inactive
same,Activity,Felis catus [22],Active
same,Activity,[9],2.78 µg/mL
same,Activity,[10],>600 mg
N=C(NCCc1c[nH]c2ccccc12)C(Cl)(Cl)Cl,IC50,[1],150 µM
same,IC50,[2],4 µM
same,Activity,[6],201 mg
same,IC50,[4],33 µM
same,Activity,[7],201 mg
same,Activity,Felis catus [8],Active
same,Activity,[9],2.33 µg/mL
same,Activity,[10],>600 mg
COc1ccc(CNC(=N)C(Cl)(Cl)Cl)cc1.Cl,IC50,[1],800 µM
same,IC50,[2],100 µM
same,IC50,[3],5 µM
same,Activity,[25],<200 mg
same,IC50,[4],20 µM
same,Activity,[7],201 mg
same,pKa,[5],6
same,Activity,Felis catus [22],Active
same,Activity,Felis catus [8],Active
same,Activity,[9],4.99 µg/mL
same,Activity,[10],>600 mg
Cl.N=C(NCC1CC1)C(Cl)(Cl)Cl,Activity,[25],<200 mg
same,Activity,[7],201 mg
same,Activity,Felis catus [22],Active
same,Activity,Felis catus [8],Active
same,Activity,[9],3.21 µg/mL
same,Activity,[10],201 mg
